# Tests used:
# [1] = Therapeutic index, ratio of CC50 for human PBMC to EC50 for HIV1 WEJO infected in human PBMC; conditions: read-out: TI
# Procedure, shortened: (§1)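 PHA-stimulated (4 μg/ml, 48 to 72 h) PBMCs pooled from at least two seronegative donors, kept with 20 U/ml IL-2, plated at 5 × 10⁴ cells/well. Infected with clinical isolate (final MOI ≅0.1) alongside nine compound concentrations in triplicate wells, 7 days. Supernatant reverse transcriptase activity measured. TI is mean PBMC CC50 divided by mean EC50.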
# [2] = system: Human immunodeficiency virus 1; assay: Antiviral activity HIV1 92RW009 infected in human PBMC after 7 days by scintillation counting; type: functional, organism-based; conditions: Human immunodeficiency virus 1, 92RW009, 168 h
# Procedure, shortened: (§2)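 PBMCs came from buffy coats pooled from 3–4 seronegative donors, were PHA-stimulated (1.5 μg/ml, 3 days) and frozen. Thawed cells were infected 1 h at 37°C with virus input set by TCID50, then pelleted and resuspended in IL-2 (10 ng/ml). They were plated at 4 × 10⁵ cells/ml onto compounds for 7 days at 37°C. Supernatant RT activity was measured by Quan-T-RT scintillation assay.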
# [3] = Therapeutic index, ratio of CC50 for human PBMC to EC50 for HIV1 91US056 infected in human PBMC; conditions: read-out: TI
# Procedure, shortened: (§3)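 TI was the mean PBMC CC50 divided by the mean EC50 from the 7-day PBMC reverse transcriptase assay.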
# [4] = Therapeutic index, ratio of CC50 for human PBMC to EC50 for HIV1 ROJO infected in human PBMC; conditions: read-out: TI; procedure, shortened: as §1
# [5] = Therapeutic index, ratio of CC50 for human PBMC to EC50 for HIV1 91US005 infected in human PBMC; conditions: read-out: TI; procedure, shortened: as §3
# [6] = system: Human immunodeficiency virus 1; assay: Antiviral activity against HIV1 RF infected in human MT2 cells assessed as protection against virus-induced cytopathogenicity after 6 days by XTT assay; type: functional, organism-based; conditions: Human immunodeficiency virus 1, RF, MT2, 144 h
# Procedure, shortened: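 Host cells were infected with NL4-3 or IIIB (MOI 0.08) or RF (MOI 0.025–0.819) and seeded at 2 × 10⁴/well onto half-log compound dilutions. After 6 days, XTT/PMS was added for 4 h and formazan was read at 450 nm. EC50 was the concentration giving 50% of the formazan of uninfected, compound-free cells.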
# [7] = system: Human immunodeficiency virus 1; assay: Antiviral activity against HIV1 harboring capsid I201V mutant protein infected in human HeLa cells assessed as decrease in viral infection after 72 hrs by beta-galactosidase reporter gene assay; type: functional, organism-based; conditions: Human immunodeficiency virus 1, HeLa
# [8] = Therapeutic index, ratio of CC50 for human PBMC to EC50 for HIV1 3B infected in human PBMC; conditions: read-out: TI; procedure, shortened: as §3
# [9] = system: Human immunodeficiency virus 1; assay: Antiviral activity HIV1 93BR029 infected in human PBMC after 7 days by scintillation counting; type: functional, organism-based; conditions: Human immunodeficiency virus 1, 93BR029, 168 h; procedure, shortened: as §2
# [10] = system: Human immunodeficiency virus 1; assay: Antiviral activity HIV1 ROJO infected in human PBMC after 7 days by scintillation counting; type: functional, organism-based; conditions: Human immunodeficiency virus 1, ROJO, 168 h
# Procedure, shortened: (§4)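 Fresh PBMCs from HIV/HBV-seronegative donors were PHA-stimulated (4 μg/ml, 48–72 h) and kept with IL-2 (20 U/ml), with at least two donors pooled. Cells were seeded at 5 × 10⁴/well and infected (final MOI ≅0.1) with nine compound concentrations in triplicate wells. After 7 days, reverse transcriptase activity was measured in cell-free supernatant.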
# [11] = Therapeutic index, ratio of CC50 for human PBMC to EC50 for HIV1 92RW009 infected in human PBMC; conditions: read-out: TI
# Procedure, shortened: (§5)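 Frozen PHA-stimulated (1.5 μg/ml, 3 days) buffy-coat PBMCs pooled from three or four seronegative donors. Infected with a TCID50-based virus input per 10⁶ cells for 1 h at 37°C, then pelleted and resuspended in 10 ng/ml IL-2. Plated at 4 × 10⁵ cells/ml on compound dilutions for 7 days at 37°C. Supernatant RT measured by Quan-T-RT. TI is mean CC50 divided by mean EC50.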
# [12] = system: Human immunodeficiency virus 1; assay: Antiviral activity HIV1 92US076 infected in human PBMC after 7 days by scintillation counting; type: functional, organism-based; conditions: Human immunodeficiency virus 1, 92US076, 168 h; procedure, shortened: as §4
# [13] = Therapeutic index, ratio of CC50 for human PBMC to EC50 for HIV1 92HT594 infected in human PBMC; conditions: read-out: TI; procedure, shortened: as §5
# [14] = Therapeutic index, ratio of CC50 for human MT2 cells to EC50 for HIV1 92HT594 infected in human MT2 cells; type: cell-based; conditions: read-out: TI
# Procedure, shortened: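 TI was the mean CC50 (XTT, uninfected MT-2) divided by the mean EC50, determined for each cell line in each experiment.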
# [15] = system: Human immunodeficiency virus 1; assay: Antiviral activity against HIV1 92HT599 infected in human MT2 cells assessed as inhibition of viral p24 antigen production after 5 days; type: functional, organism-based; conditions: Human immunodeficiency virus 1, 92HT599, MT2, 120 h
# Procedure, shortened: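 PM1 cells (NL4-3, Ba-L) or MT-2 cells (92HT594, 92HT599) were infected at MOI 0.16 for 2 h and washed. They were plated at 1 × 10⁴ cells/well (2 × 10⁵/ml) onto half-log compound dilutions. Supernatant p24 was quantified by ELISA at day 5. EC50 was the concentration giving a 50% decrease versus infected, compound-free cells.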
# [16] = system: Human immunodeficiency virus 1; assay: Antiviral activity HIV1 92TH026 infected in human PBMC after 7 days by scintillation counting; type: functional, organism-based; conditions: Human immunodeficiency virus 1, 92TH026, 168 h; procedure, shortened: as §4
# [17] = Therapeutic index, ratio of CC50 for human PBMC to EC50 for HIV1 92BR004 infected in human PBMC; conditions: read-out: TI; procedure, shortened: as §3
# [18] = system: Human immunodeficiency virus 1; assay: Selectivity ratio of EC50 for HIV1 harboring spacer peptide A1V mutant protein infected in human HeLa cells to EC50 for wild type HIV1 infected in human HeLa cells; type: functional
# Procedure, shortened: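 MT-2 cells were infected for 2 h with wild-type NL4-3 or recombinant NL4-3 carrying CA I201V or SP1 A1V. They were then cocultured with HeLa CD4 LTR/beta-Gal indicator cells in serially diluted compound. Beta-gal reporter was read after 4 days. EC50s are means ± SD of 3–6 experiments. Fold change is mutant EC50 divided by wild-type EC50.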
# [19] = system: Human immunodeficiency virus 1; assay: Antiviral activity HIV1 93TH074 infected in human PBMC after 7 days by scintillation counting; type: functional, organism-based; conditions: Human immunodeficiency virus 1, 93TH074, 168 h; procedure, shortened: as §2
# [20] = Therapeutic index, ratio of CC50 for human PM1 cells to EC50 for HIV1 Ba-L infected in human PM1 cells; type: cell-based; conditions: read-out: TI
# Procedure, shortened: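 PM1 cells infected at MOI 0.16 for 2 h, washed, then seeded at 1 × 10⁴ cells/well on half-log compound dilutions. After 5 days, supernatant p24 antigen was quantified by ELISA kit. EC50 is the concentration halving p24 versus infected untreated cells. CC50 was measured in PM1 cells by XTT formazan at 450 nm. TI is CC50 divided by EC50.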
# [21] = Therapeutic index, ratio of CC50 for human PBMC to EC50 for HIV1 NL4-3 infected in human PBMC; conditions: read-out: TI; procedure, shortened: as §5
# [22] = system: Human immunodeficiency virus 1; assay: Antiviral activity HIV1 NL4-3 infected in human PBMC after 7 days by scintillation counting; type: functional, organism-based; conditions: Human immunodeficiency virus 1, NL4-3, 168 h; procedure, shortened: as §2
# [23] = system: Human immunodeficiency virus 1; assay: Antiviral activity HIV1 92US660 infected in human PBMC after 7 days by scintillation counting; type: functional, organism-based; conditions: Human immunodeficiency virus 1, 92US660, 168 h; procedure, shortened: as §4
compound,measurement,setting,value
CC(C)(C)c1ccc(C(Cn2cccc(C(F)(F)F)c2=O)NC2Cc3ccccc3C2)cc1 (stereo not drawn),selectivity ratio,[1],11
same,EC50,[2],1400 nM
same,selectivity ratio,[3],< 1
same,selectivity ratio,[4],< 1
same,selectivity ratio,[5],< 1
same,EC50,[6],> 16000 nM
same,EC50,[7],> 10000 nM
same,selectivity ratio,[8],53
same,EC50,[9],570 nM
same,EC50,[10],> 17000 nM
same,selectivity ratio,[11],12
same,EC50,[12],7 nM
same,selectivity ratio,[13],15
same,selectivity ratio,[14],79
same,EC50,[15],210 nM
same,EC50,[16],> 17000 nM
same,selectivity ratio,[17],52
same,Ratio EC50,[18],>16
same,EC50,[19],120 nM
same,selectivity ratio,[20],4
same,selectivity ratio,[21],155
same,EC50,[22],110 nM
same,EC50,[23],12000 nM

# From ChEMBL document CHEMBL1649302, “New small-molecule inhibitor class targeting human immunodeficiency virus type 1 virion maturation” (Antimicrob Agents Chemother, 2009)
